Data set [1] relates to L1210. As to the kind of experiment: Inhibitory concentration against L1210 murine leukemia cell line. The data set is classed as functional, cell-based. The conditions noted are these: Mus musculus. The gist of the method:
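L1210 cells grown in RPMI 1640 with 10% fetal calf serum, 2 mM L-glutamine, penicillin/streptomycin and 10 mM HEPES (pH 7.4). Cells exposed 48 h to graded concentrations (nine serial dilutions, triplicate). Viability read by microculture tetrazolium assay. IC50 = concentration reducing optical density by 50% versus untreated controls.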

Data set [2] deals with L1210. As to the kind of experiment: Percentage of L1210 cell line in G2M-phase of cell cycle at 10 uM. The data set is classed as functional, Mus musculus. The gist of the method:
(§1)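 L1210 cells (2.5 × 10^5 cells/mL) incubated 21 h with compound at the stated concentration. Cells fixed in 70% ethanol, then stained 30 min at 20 °C in PBS with 100 µg/mL RNase and 25 µg/mL propidium iodide. Flow cytometry on 10^4 cells per sample, 488 nm excitation, 615 nm long-pass emission. Output is the percentage of cells in each cycle phase.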

In data set [3] the test system is L1210. As to the kind of experiment: Percentage of L1210 cell line in G2M-phase of cell cycle at 5 uM. The data set is classed as functional, Mus musculus. The gist of the method: as §1
The test system of data set [4] is L1210. As to the kind of experiment: Percentage of L1210 cell line in 8 N-phase of cell cycle at 5 uM. The data set is classed as functional, Mus musculus. The gist of the method:
as §1

The test system of data set [5] is L1210. As to the kind of experiment: Percentage of L1210 cell line in G2M-phase of cell cycle at 50 uM. The data set is classed as functional, Mus musculus. The gist of the method:
as §1

The test system of data set [6] is L1210. As to the kind of experiment: Percentage of L1210 cell line in S-phase of cell cycle at 100 uM; NS = no specific effect (toxic at 10 uM). The data set is classed as functional, cell-based. The settings on record: Mus musculus. In a few lines: as §1
Data set [7] concerns L1210. As to the kind of experiment: Percentage of L1210 cell line in G2M-phase of cell cycle at 25 uM. The data set is classed as functional, Mus musculus. The gist of the method:
as §1

Data set [8] concerns L1210. As to the kind of experiment: Percentage of L1210 cell line in 8 N-phase of cell cycle at 1 uM. The data set is classed as functional, Mus musculus. In a few lines: as §1
In data set [9] the test system is L1210. As to the kind of experiment: Percentage of L1210 cell line in G2M-phase of cell cycle at 1 uM. The data set is classed as functional, Mus musculus. The gist of the method: as §1
Data set [10] concerns L1210. As to the kind of experiment: Percentage of L1210 cell line in S-phase of cell cycle at 100 uM. The data set is classed as functional, Mus musculus. In a few lines:
as §1

In data set [11] the test system is L1210. As to the kind of experiment: Percentage of L1210 cell line in S-phase of cell cycle at 100 uM; NS = no specific effect (toxic at 5 uM). The data set is classed as functional, cell-based. The conditions noted are these: Mus musculus. The gist of the method:
as §1

In data set [12] the test system is L1210. As to the kind of experiment: Percentage of L1210 cell line in G2M-phase of cell cycle at 2 uM. The data set is classed as functional, Mus musculus. The gist of the method:
as §1

The test system of data set [13] is L1210. As to the kind of experiment: Percentage of L1210 cell line in G2M-phase of cell cycle at 20 uM. The data set is classed as functional, Mus musculus. In a few lines:
as §1

The test system of data set [14] is L1210. As to the kind of experiment: Percentage of L1210 cell line in G2M-phase of cell cycle at 0.5 uM. The data set is classed as functional, Mus musculus. The gist of the method: as §1
Data set [15] concerns L1210. As to the kind of experiment: Percentage of L1210 cell line in 8 N-phase of cell cycle at 0.5 uM. The data set is classed as functional, Mus musculus. In a few lines: as §1
Data set [16] concerns L1210. As to the kind of experiment: Percentage of L1210 cell line in G1-phase of cell cycle at 25 uM. The data set is classed as functional, Mus musculus. In a few lines:
as §1

The subject of data set [17] is L1210. As to the kind of experiment: Percentage of L1210 cell line in 8 N-phase of cell cycle at 10 uM. The data set is classed as functional, Mus musculus. In a few lines:
as §1

Data set [18] deals with L1210. As to the kind of experiment: Toxicity of compound was tested at 25 uM;Toxic. The data set is classed as cell-based. The settings on record: mouse, l1210, 25 µM.
In data set [19] the test system is L1210. As to the kind of experiment: Percentage of L1210 cell line in 8 N-phase of cell cycle at 1 uM; Toxic. The data set is classed as toxicity, cell-based. The settings on record: mouse, l1210, 1 µM. The gist of the method:
as §1

Data set [20] has as its system L1210. As to the kind of experiment: Percentage of L1210 cell line in S-phase of cell cycle at 100 uM; NS = no specific effect (toxic at 2 uM). The conditions noted are these: Mus musculus. The data set is classed as functional, cell-based. In a few lines: as §1
Data set [21] relates to L1210. As to the kind of experiment: Percentage of L1210 cell line in G2M-phase of cell cycle at 100 uM. The data set is classed as functional, Mus musculus. The gist of the method:
as §1

Calls of active or inactive are those of the source. The rule behind the calls is not given here.

Regarding `CN(C)CCCNC(=O)c1ccc2c(n1)N(C)c1ncccc1N2C`, the IC50 (usually the concentration needed to halve the response being measured) in the data set with L1210 [1] turned out to be 1700 nM. This molecule gave an Activity in the data set with L1210 [2] of 67%.
`CN1c2cccnc2N(C)c2nc(CNCCCOCCCNCc3ccc4c(n3)N(C)c3ncccc3N4C)ccc21`: in the data set with L1210 [1], the IC50 was found to be 680 nM. For the same molecule, the figures for the Activity in the data set on L1210 [3] and in the data set on L1210 [4] were 78% and 18%, respectively.
In the data set with L1210 [1], `CN1c2ccc(C=O)nc2N(C)c2cccnc21` showed an IC50 of 21600 nM. Moreover, in the data set on L1210 [5], the Activity is given as 90%.
The molecule `CN1c2ccc(CNCCCNCc3ccc4c(n3)N(C)c3cccnc3N4C)nc2N(C)c2cccnc21` registered an IC50 in the data set on L1210 [1] of 4000 nM. In the data set on L1210 [6], the outcome was inactive.
As for `CN(C)CCCN(C)Cc1ccc2c(n1)N(C)c1ncccc1N2C`, in the data set with L1210 [1], the half-maximal inhibitory concentration (IC50) worked out at 11500 nM.
For `CN(C)CCCNCc1ccc2c(n1)N(C)c1cccnc1N2C`, the half-inhibitory concentration (IC50) in the data set on L1210 [1] was found to be 9200 nM. Moreover, the Activity in the data set with L1210 [7] stood at 39%.
The molecule `CN(C)CCCNCc1ccc2c(n1)N(C)c1ncccc1N2C` gave an IC50 in the data set on L1210 [1] of 170 nM. The results for the Activity with L1210 [8] and in the data set with L1210 [9] were 14% and 66%, respectively.
`CN(C)CCC(=O)NCc1ccc2c(n1)N(C)c1ncccc1N2C` yielded an IC50 with L1210 [1] of 21100 nM.
In turn, `CN1c2cccnc2N(C)c2cccnc21` showed an IC50 in the data set with L1210 [1] of 31100 nM. Besides, the Activity in the data set with L1210 [10] came to 51%.
For `CN1c2cccnc2N(C)c2nc(CNCCCCCCCNCc3ccc4c(n3)N(C)c3ncccc3N4C)ccc21`, the result in the data set on L1210 [11] was inactive. In the data set on L1210 [1], the IC50 is 710 nM.
`CN1c2cccnc2N(C)c2nc(CNCCCNCc3ccc4c(n3)N(C)c3cccnc3N4C)ccc21` gave an IC50 with L1210 [1] of 480 nM. In the data set on L1210 [12], this molecule gave an Activity of 66%.
In the data set on L1210 [1], `CN1c2cccnc2N(C)c2nc(CNCCNCCNCCNCc3ccc4c(n3)N(C)c3ncccc3N4C)ccc21` had an IC50 of 4100 nM. The Activity in the data set with L1210 [13] was determined as 70%.
For the molecule `CN1c2cccnc2N(C)c2nc(CNCCCNCCCNCc3ccc4c(n3)N(C)c3ncccc3N4C)ccc21`, 360 nM corresponded to half-maximal inhibition with L1210 [1] (IC50). For the same molecule, the Activity came out at 18% in the data set with L1210 [8] and 65% with L1210 [9].
With `CN(C)CCCCNCc1ccc2c(n1)N(C)c1ncccc1N2C`, the Activity in the data set with L1210 [14] is given as 54%; in the data set with L1210 [15] it was 32%. Also, the midpoint of inhibition with L1210 [1], the IC50, lay at 140 nM.
Consider `CN1c2cccnc2N(C)c2nc(C=O)ccc21`, for which 20000 nM corresponded to half-maximal inhibition with L1210 [1] (IC50).
For the molecule `CN(C)CCNCc1ccc2c(n1)N(C)c1cccnc1N2C`, the midpoint of inhibition in the data set with L1210 [1], the IC50, lay at 26700 nM. Besides, the Activity in the data set on L1210 [16] worked out at 55%.
On to `CN1c2cccnc2N(C)c2nc(CNCCCCNCc3ccc4c(n3)N(C)c3ncccc3N4C)ccc21`, for which the outcome with L1210 [11] (in the assay text read “at 5 uM” for “at 100 uM”) was inactive. In the data set on L1210 [1], this molecule came in with an IC50 of 1700 nM.
The molecule `CN(C)CCNCc1ccc2c(n1)N(C)c1ncccc1N2C` displayed a concentration for half-maximal inhibition (IC50) with L1210 [1] of 11300 nM. Further, the Activity with L1210 [17] worked out at 4%; in the data set with L1210 [2] it was 47%.
`CN(C)CCCCCNCc1ccc2c(n1)N(C)c1ncccc1N2C` yielded an IC50 in the data set with L1210 [1] of 500 nM. Moreover, the Activity result in the data set with L1210 [18] is recorded as “Toxic”.
Consider `CN1c2cccnc2N(C)c2nc(CNCCCNCc3ccc4c(n3)N(C)c3ncccc3N4C)ccc21`, for which 430 nM corresponded to half-maximal inhibition in the data set with L1210 [1] (IC50). Further, in the data set on L1210 [9], the Activity is recorded as 68%.
On to `CN1c2cccnc2N(C)c2nc(CNCCNCc3ccc4c(n3)N(C)c3ncccc3N4C)ccc21`, for which the IC50 with L1210 [1] is 2700 nM. In the data set on L1210 [2], the Activity is recorded as 79%.
In the data set with L1210 [1], `CN1c2cccnc2N(C)c2nc(CNCCCNCCCCNCCCNCc3ccc4c(n3)N(C)c3ncccc3N4C)ccc21` registered an IC50 of 710 nM. The same molecule returned an Activity in the data set with L1210 [3] of 72%.
Consider `CN1c2cccnc2N(C)c2nc(CNCCCN)ccc21`, for which the Activity entry with L1210 [19] was “Toxic”; in the data set on L1210 [9], 65%. In addition, in the data set with L1210 [1], 140 nM corresponded to half-maximal inhibition (IC50).
`CN1c2ccc(CNCCCCCCCNCc3ccc4c(n3)N(C)c3cccnc3N4C)nc2N(C)c2cccnc21` showed an IC50 with L1210 [1] of 500 nM. The result in the data set on L1210 [20] was inactive.
For the molecule `CN(CCCNCc1ccc2c(n1)N(C)c1cccnc1N2C)CCCNCc1ccc2c(n1)N(C)c1cccnc1N2C`, in the data set on L1210 [1], the IC50 was 3500 nM. The result with L1210 [6] was inactive.
Turning to `CN1c2cccnc2N(C)c2ncccc21`, the IC50 with L1210 [1] came out at 34000 nM. Moreover, the Activity was 49% with L1210 [10] and 34% in the data set with L1210 [21].
